Experimental data as given in ChEMBL document CHEMBL2202980, “Anti-viral activity of (-)- and (+)-usnic acids and their derivatives against influenza virus A(H1N1)2009” (Bioorg Med Chem Lett, 2012).

What was measured:
[1] = Cytotoxicity against MDCK cells after 48 hrs by MTT assay; format: cell-based, Canis lupus familiaris; settings: dog, read-out: CTD50
In short: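 MDCK monolayers were grown in MEM with 5% fetal calf serum and washed with serum-free MEM. They were exposed to serial twofold dilutions from 5 mg/ml DMSO stocks for 48 h at 37 °C. CTD50 was derived from this.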

[2] = system: Influenza A virus; experiment: Antiviral activity against Influenza virus A/California/07/09 (H1N1) pdm09 infected in MDCK cells after 48 hrs followed by incubated in chicken erythrocytes for 1 hr by hemagglutinination based end-point dilution method; format: functional, Influenza A virus (A/California/07/2009(H1N1)); settings: read-out: ED50 (the source's name)
In short: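 MDCK cells were pretreated for 1 h at 37 °C with serial twofold compound dilutions in MEM containing 2 mM arginine, 2 mM glutamine and trypsin. They were then infected and cultured at 36 °C for 48 h. Supernatant was mixed with 1% chicken erythrocytes for 1 h at room temperature. Titer was read as the end-point dilution giving hemagglutination in 50% of wells. ED50 is the concentration halving virus production versus untreated control.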

[3] = Selectivity index, ratio of CTD50 for MDCK cells to ED50 for influenza virus A/California/07/09 (H1N1) pdm09; format: toxicity, cell-based; settings: dog, read-out: Selectivity Index
[4] = system: RAW264.7; experiment: Antiinflammatory activity in mouse RAW264.7 cells assessed as inhibition of LPS-induced iNOS protein synthesis; format: functional, cell-based
[5] = Selectivity index, ratio of cytotoxicity against human CEM cells to Antiviral activity against HIV1 RF; format: toxicity, cell-based, CCRF-CEM; settings: read-out: Selectivity Index
[6] = system: RAW264.7; experiment: Antiinflammatory activity in mouse RAW264.7 cells assessed as inhibition of LPS-induced TNFalpha level; format: functional, cell-based

Compound	CC50 at 48 h [1]	EC50 ([2]; Influenza A virus, pdm09, MDCK)	selectivity ratio [3]	EC50 [2]	IC50 [4]	selectivity ratio [5]	IC50 [6]
CC(=O)c1c(O)c(C)c(O)c2c1OC1=Cc3c(c(C)nn3-c3ccccc3)C(=O)[C@@]12C	769 µM	62.2 µM	12.4	–	–	–	–
CC(=O)c1c(O)c(C)c(O)c2c1OC1=Cc3c(c(C)nn3-c3ccccc3)C(=O)[C@]12C	522 µM	57.8 µM	9	–	–	–	–
CC(=O)c1c(O)c(C)c(O)c2c1OC1=Cc3c(c(C)nn3-c3ccccc3)[C@@H](O)[C@@]12C	78.9 µM	6 µM	13.2	–	–	–	–
CC(=O)c1c(O)c(C)c(O)c2c1OC1=Cc3c(c(C)nn3-c3ccccc3)[C@@H](O)[C@]12C	71.8 µM	10.5 µM	6.8	–	–	–	–
CC(=O)c1c(O)c(C)c(O)c2c1OC1=CC(=O)/C(=C(/C)NCC(F)(F)C(F)F)C(=O)[C@@]12C	31.1 µM	1.6 µM	19.4	–	–	–	–
CC(=O)c1c(O)c(C)c(O)c2c1OC1=CC(=O)/C(=C(/C)NCC(F)(F)C(F)F)C(=O)[C@]12C	397 µM	38.9 µM	10.2	–	–	–	–
CC[N+](C)(CC)CCN/C(C)=C1\C(=O)C=C2Oc3c(C(C)=O)c(O)c(C)c(O)c3[C@@]2(C)C1=O	121 µM	5.5 µM	21.9	–	–	–	–
CC[N+](C)(CC)CCN/C(C)=C1\C(=O)C=C2Oc3c(C(C)=O)c(O)c(C)c(O)c3[C@]2(C)C1=O	34.2 µM	12.5 µM	2.7	–	–	–	–
CC(=O)c1c(O)c(C)c(O)c2c1OC1=CC(=O)/C(=C(/C)NCC(=O)O)C(=O)[C@@]12C	67.3 µM	–	6	11.2 µM	–	–	–
CC(=O)c1c(O)c(C)c(O)c2c1OC1=CC(=O)/C(=C(/C)NCC(=O)O)C(=O)[C@]12C	197 µM	–	18.4	10.7 µM	–	–	–
CC(=O)c1c(O)c(C)c(O)c2c1OC1=CC(=O)/C(=C(/C)NCCC(=O)O)C(=O)[C@@]12C	162 µM	6.9 µM	23.5	–	–	–	–
CC(=O)c1c(O)c(C)c(O)c2c1OC1=CC(=O)/C(=C(/C)NCCC(=O)O)C(=O)[C@]12C	400 µM	400 µM	1	–	–	–	–
CC(=O)c1c(O)c(C)c(O)c2c1OC1=CC(=O)/C(=C(/C)Nc3ccc(F)cc3)C(=O)[C@@]12C	208 µM	23.6 µM	8.8	–	–	–	–
CC(=O)c1c(O)c(C)c(O)c2c1OC1=CC(=O)/C(=C(/C)Nc3ccc(F)cc3)C(=O)[C@]12C	350 µM	90.4 µM	3.9	–	–	–	–
CC(=O)c1c(O)c(C)c(O)c2c1OC1=CC(=O)/C(=C(/C)Nc3ccc(Cl)cc3)C(=O)[C@@]12C	172 µM	25.1 µM	6.9	–	–	–	–
CC(=O)c1c(O)c(C)c(O)c2c1OC1=CC(=O)/C(=C(/C)Nc3ccc(Cl)cc3)C(=O)[C@]12C	153 µM	13.1 µM	11.7	–	–	–	–
CC(=O)c1c(O)c(C)c(O)c2c1OC1=CC(=O)/C(=C(/C)Nc3ccc(Br)cc3)C(=O)[C@@]12C	193 µM	20.2 µM	9.6	–	–	–	–
CC(=O)c1c(O)c(C)c(O)c2c1OC1=CC(=O)/C(=C(/C)Nc3ccc(Br)cc3)C(=O)[C@]12C	154 µM	30.4 µM	5.1	–	–	–	–
CC(=O)c1c(O)c(C)c(O)c2c1OC1=CC(=O)/C(=C(/C)Nc3cccc(F)c3)C(=O)[C@@]12C	61.3 µM	12.7 µM	4.8	–	–	–	–
CC(=O)c1c(O)c(C)c(O)c2c1OC1=CC(=O)/C(=C(/C)Nc3cccc(F)c3)C(=O)[C@]12C	35.3 µM	4 µM	8.8	–	–	–	–
CC(=O)c1c(O)c(C)c(O)c2c1OC1=CC(=O)/C(=C(/C)Nc3cccc(Br)c3)C(=O)[C@@]12C	33.6 µM	10.4 µM	3.2	–	–	–	–
CC(=O)c1c(O)c(C)c(O)c2c1OC1=CC(=O)/C(=C(/C)Nc3cccc(Br)c3)C(=O)[C@]12C	97.8 µM	9.8 µM	10	–	–	–	–
CC(=O)C1=C(O)C=C2O[C@]34O[C@@]3(C(C)=O)C(=O)C(C)=C(O)[C@]4(O)[C@@]2(C)C1=O	190 µM	5.1 µM	37.3	–	–	–	–
CC(=O)C1=C(O)C=C2O[C@]34O[C@@]3(C(C)=O)C(=O)C(C)=C(O)[C@]4(O)[C@]2(C)C1=O	221 µM	27.7 µM	8	–	–	–	–
CC(=O)C1=C(O)C=C2Oc3c(C(C)=O)c(O)c(C)c(O)c3[C@@]2(C)C1=O [(+)-USNIC ACID]	305 µM	–	5.9	51.7 µM	4.7 µM	3	12.8 µM
CC(=O)C1=C(O)C=C2Oc3c(C(C)=O)c(O)c(C)c(O)c3[C@]2(C)C1=O [(-)-USNIC ACID]	209 µM	14.5 µM	14.4	–	–	–	–
NC(=O)c1ncn([C@@H]2O[C@H](CO)[C@@H](O)[C@H]2O)n1 [RIBAVIRIN]	> 2000 µM	24.6 µM	> 81	–	–	–	–
CC(N)C12CC3CC(CC(C3)C1)C2 (configuration not stated) [RIMANTADINE]	284 µM	56.9 µM	5	–	–	–	–
